According to publication PMC10883201 (Nature, 2023):
≈ marks a conversion by molar mass, not a printed value.

How the values were obtained:
C. albicans SN250 = experiment: Erg extraction experiment; format: cell-based, Candida albicans; details: C. albicans SN250, compound at 5 μM
[1] = ITC, Erg-containing LUVs; AmB–Erg binding data reported earlier; cited from earlier work
[2] = Solution stability in PBS buffer; format: physicochemical; details: PBS buffer at pH 6
H9c2 myocardial cells = experiment: Cell viability assay; format: cell-based, rat; details: up to highest concentration tested 50 μM
Method in brief: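 Rat myocardial cells maintained in complete DMEM with FBS, Pen-Strep and non-essential amino acids, 37 °C, 5% CO2. After trypsinization, cells at 5 × 10^5 cells ml−1 were seeded at […] and rested 3 h. Compound was given at 0.5–50 μM final (1% DMSO) for 24 h, with DMSO and puromycin controls. alamarBlue was added 3 h, then fluorescence read at 537/585 nm. Triplicate; mean of three experiments.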

human red blood cells = experiment: Red blood cell lysis / permeabilization; format: cell-based; details: up to highest concentration tested 500 μM
[3] = Renal toxicity in mice, 24 h post single IV dose; format: in vivo, female CD-1 mice
[4] = test system: primary human renal proximal tubule epithelial cells; experiment: Cell viability assay; format: cell-based; details: up to highest concentration tested 50 μM
HepG2 liver cells = experiment: Cell viability assay; format: cell-based, human; details: up to highest concentration tested 50 μM
Method in brief: (§1)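 Cells grown in complete MEM with FBS, Pen-Strep and non-essential amino acids at 37 °C, 5% CO2. Trypsinized cells were adjusted to 5 × 10^5 cells ml−1, seeded at 10^4 cells per well, and held 3 h at 37 °C. Compound was then added at 0.5–50 μM final in 1% DMSO, with DMSO and puromycin controls, for 24 h. alamarBlue was read after 3 h (ex 537/em 585 nm). Triplicate; average of three experiments.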

[5] = ITC with Erg-containing large unilamellar vesicles; format: binding; details: ITC heat exchange
Aspergillus fumigatus 91 = experiment: MIC assay; format: cell-based
SH-SY5Y neural cells = experiment: Cell viability assay; format: cell-based, human; details: up to highest concentration tested 50 μM
Method in brief: as §1

K562 cells = experiment: Cell viability assay; format: cell-based, human; details: up to highest concentration tested 50 μM
Method in brief: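 Suspension cells grown in complete IMDM with FBS and Pen-Strep at 37 °C, 5% CO2. Without trypsinization, suspension was adjusted to 12.5 × 10^5 cells ml−1 and held 3 h at 37 °C before compound. Exposure was 0.5–50 μM final in 1% DMSO, with DMSO and puromycin controls, for 24 h. Viability was by alamarBlue fluorescence after 3 h (ex 537/em 585 nm). Triplicate; average of three experiments.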

Candida krusei = experiment: MIC assay; format: cell-based
[6] = ITC with Chol-containing large unilamellar vesicles; format: binding; details: ITC heat exchange

solution stability [2] | Structure (SMILES) | T50% (time required for 50% Erg extraction) (C. albicans SN250) [h] | ΔΔHErg (ΔHsterol – ΔHsterol-free) [1] [µcal] | toxicity (H9c2 myocardial cells) | toxicity (human red blood cells) | kidney injury biomarkers ([3]; 24 h after single IV 45 mg/kg dose) | renal biomarkers ([3]; doses of ≥45 mg kg^−1, single IV, 24 h, 1:2 deoxycholate formulation) | toxicity [4] | toxicity (HepG2 liver cells) | Erg binding [5] | MIC (Aspergillus fumigatus 91) [µM] | toxicity (SH-SY5Y neural cells) | toxicity (K562 cells) | MIC (Candida krusei) [µM] | Chol binding [6]
– | C[C@@H]1[C@H](O)[C@@H](C)/C=C/C=C/C=C/C=C/C=C/C=C/C=C/[C@H](O[C@@H]2O[C@H](C)[C@@H](O)[C@H](N)[C@@H]2O)C[C@@H]2O[C@](O)(C[C@@H](O)C[C@@H](O)[C@H](O)CC[C@@H](O)C[C@@H](O)CC(=O)O[C@H]1C)C[C@H](O)[C@H]2C(=O)O [AmB, amphotericin B, reference compound] | 0.92 | -42.4 ± 11.2 | – | – | – | – | – | – | – | – | – | – | – | –
unstable | CC1C=CC=CC=CC=CC=CC=CC=CC(OC2CC(N)C(O)C(C)O2)CC2OC(O)(CC(O)CC(O)C(O)CCC(O)CC(O)CC(=O)OC(C)C(C)C1O)CC(O)C2C(=O)O (stereo not shown) [C2′deOAmB] | – | – | – | – | – | – | – | – | – | – | – | – | – | –
– | C[C@@H]1[C@H](O)[C@@H](C)/C=C/C=C/C=C/C=C/C=C/C=C/C=C/[C@H](O[C@@H]2O[C@H](C)[C@@H](O)[C@H](N)[C@H]2O)C[C@@H]2O[C@](O)(C[C@@H](O)C[C@@H](O)[C@H](O)CC[C@@H](O)C[C@@H](O)CC(=O)O[C@H]1C)C[C@H](O)[C@H]2C(=O)O [C2′epiAmB] | 2.75 | – | no toxicity | no toxicity | do not elevate kidney injury biomarkers | no elevation of renal biomarkers | no toxicity | no toxicity | retained, albeit diminished, capacity to bind Erg | > 32 | no toxicity | no toxicity | 1 (≈ 0.924 µg/mL) | no binding
